# From ChEMBL document CHEMBL1136233, “Bisphosphonates derived from fatty acids are potent inhibitors of Trypanosoma cruzi farnesyl pyrophosphate synthase” (Bioorg Med Chem Lett, 2003)
# Columns and labels:
# Trypanosoma cruzi [1] = test: Inhibitory concentration against Trypanosoma cruzi (epimastigotes); assay type: functional, organism-based
# Outline: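 Epimastigote growth inhibition; IC50 values are the means of three experiments.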
# Trypanosoma cruzi [2] = test: Maximum inhibitory activity against Trypanosoma cruzi (amastigotes); assay type: functional
# Trypanosoma cruzi [3] = test: Inhibitory concentration against Trypanosoma cruzi (amastigotes); assay type: functional, organism-based
# Trypanosoma cruzi [4] = test: Maximum inhibitory activity against Trypanosoma cruzi (amastigotes)
IC50 (Trypanosoma cruzi [1]) [µM],IC50 (Trypanosoma cruzi [3]; Trypanosoma cruzi) [µM],IC50 (Trypanosoma cruzi [3]) [µM],SMILES,Inhibition (Trypanosoma cruzi [2]) [%],Inhibition (Trypanosoma cruzi [4]) [%]
> 50,–,–,CCCCCCCC(P(=O)(OCC)OCC)P(=O)(OCC)OCC,–,–
> 70,–,–,CCCCCCCCC(O)(P(=O)(O)O)P(=O)(O)O,–,–
> 50,–,–,CCCCCCC(P(=O)(OCC)OCC)P(=O)(OCC)OCC,–,–
> 70,–,–,CCCCCCCCCC(P(=O)(O)O)P(=O)(O)O,–,–
> 70,–,–,CCCCCCCCC(P(=O)(O)O)P(=O)(O)O,–,–
> 70,> 70,–,CCCCCCCC(O)(P(=O)(O)O)P(=O)(O)O,–,41
> 70,> 70,–,CCCCCC(O)(P(=O)(O)O)P(=O)(O)O,–,34
> 70,> 70,–,CCCCCCC(P(=O)(O)O)P(=O)(O)O,47,–
> 70,> 70,–,CCCCCCCC(P(=O)(O)O)P(=O)(O)O,49,–
> 70,–,–,CCCCCCCCCC(O)(P(=O)(O)O)P(=O)(O)O,–,–
–,–,18.1,CCCCCCC(O)(P(=O)(O)O)P(=O)(O)O,–,–
–,> 70,–,CCCCCCCCCCCCCC(O)(P(=O)(O)O)P(=O)(O)O,10,–

# Further lines, the compound ahead of its results:
SMILES,IC50 (Trypanosoma cruzi [1]) [µM],IC50 (Trypanosoma cruzi [3]; Trypanosoma cruzi) [µM],IC50 (Trypanosoma cruzi [3]) [µM],Inhibition (Trypanosoma cruzi [2]) [%],Inhibition (Trypanosoma cruzi [4]) [%]
CCCCCC(P(=O)(OCC)OCC)P(=O)(OCC)OCC,> 50,–,–,–,–
CCCC(P(=O)(OCC)OCC)P(=O)(OCC)OCC,> 70,> 70,–,27,–
CCCCCCCCC(P(=O)(OCC)OCC)P(=O)(OCC)OCC,> 50,> 50,–,–,–
CCOP(=O)(OCC)C(CC)P(=O)(OCC)OCC,–,> 70,–,–,–
CCC(P(=O)(O)O)P(=O)(O)O,> 100,> 100,–,21,–
CCCC(P(=O)(O)O)P(=O)(O)O,> 100,> 90,–,28,–
CCCCC(P(=O)(OCC)OCC)P(=O)(OCC)OCC,> 70,> 50,–,–,–
CCCCCCCCCC(P(=O)(OCC)OCC)P(=O)(OCC)OCC,> 50,–,–,–,–
CCCCCC(P(=O)(O)O)P(=O)(O)O,> 70,–,–,–,–
CCCCC(P(=O)(O)O)P(=O)(O)O,> 70,> 70,–,–,–
CCCC(O)(P(=O)(O)O)P(=O)(O)O,> 70,–,–,–,–
